Results: ChEMBL document CHEMBL1142299, “Coumarin as attractive casein kinase 2 (CK2) inhibitor scaffold: an integrate approach to elucidate the putative binding motif and explain structure-activity relationships” (J Med Chem, 2008)

assay: Inhibition of CK2 in rat liver
Procedure, shortened: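 Native CK2 purified from rat liver. Started with kinase, stopped at 10 min with orthophosphoric acid. Read by phosphocellulose filter binding and counting. Three independent experiments, values averaged.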

| Structure (SMILES) | IC50 | Ki |
| --- | --- | --- |
| O=c1ccc2c(O)cc(O)cc2o1 | 35 µM | – |
| COc1cc(O)cc2oc(=O)c(C)cc12 | > 40 µM | – |
| CCOC(=O)c1cc2c(Br)cccc2oc1=O | 118 µM | – |
| Cc1cc(=O)oc2c(C)c(O)c([N+](=O)[O-])cc12 | 30 µM | – |
| O=c1cc(CCl)c2ccc(O)cc2o1 | > 40 µM | – |
| COc1c(O)c(-c2ccnnc2)cc2ccc(=O)oc12 | > 100 µM | – |
| Cc1cc(=O)oc2c(C=O)c(O)ccc12 | > 40 µM | – |
| Cc1c(Br)c(=O)oc2c(Br)c(N)ccc12 | > 40 µM | – |
| Cc1cc(=O)oc2cc(O)cc(O)c12 [5,7-DIHYDROXY-4-METHYLCOUMARIN] | 35 µM | – |
| Cc1cc(=O)oc2cc(O)ccc12 [HYMECROMONE] | > 100 µM | – |
| O=c1ccc2ccc(O)cc2o1 [UMBELLIFERONE] | > 100 µM | – |

Compounds with a lower IC50, results first:

| IC50 | Ki | Structure (SMILES) |
| --- | --- | --- |
| 10.5 µM | – | Cc1c(Br)c(=O)oc2c(O)c(O)ccc12 |
| 0.4 µM | – | O=c1c2c(O)cccc2oc2c([N+](=O)[O-])ccc(O)c12 |
| 0.3 µM | – | Cc1cc(=O)oc2cc3c([N+](=O)[O-])c(O)ccc3cc12 |
| 0.11 µM | – | O=C(O)/C=C/c1cc(Br)c(Br)c(Br)c1Br |
| 2 µM | – | Cc1c(Br)c(=O)oc2c(Br)c(O)c(O)cc12 |
| 3.3 µM | – | Cc1c(Br)c(=O)oc2c(C=O)c(O)ccc12 |
| 0.1 µM | 0.06 µM | Cc1c(Br)c(=O)oc2c(Br)c(O)ccc12 |
| 0.04 µM | – | O=c1oc2c(O)c(O)cc3c(=O)oc4c(O)c(O)cc1c4c23 [ELLAGIC ACID] |
